Series [1] has as its target 5-hydroxytryptamine receptor 2A (Homo sapiens, UniProt P28223). Kind of series: Displacement of [3H]-Ketanserin from human 5-HT2A receptor expressed in HEK293 cells after 1 hr. The format is cell-based. A general note: In a radioligand displacement assay an active substance lowers the binding of a labelled ligand.
In series [2] the target is Adrenergic receptor alpha-1 (Rattus norvegicus). As to the kind of experiment: Displacement of [3H]-prazosin from rat alpha1 adrenoceptor in rat cerebral cortex after 1 hr.
Series [3] relates to Mus musculus. Kind of series: Antidepressant activity in ip dosed C57BL/6J mouse assessed as reduction in immobility time of mouse by tail suspension test. The format is functional. The settings on record: read-out: MED.
Series [4] has as its system Mus musculus. Kind of series: Antidepressant activity in C57BL/6J mouse assessed as immobility time at 5 mg/kg, ip measured over 6 mins by tail suspension test (reference value: 160.7 +/- 12 to 170.6 +/- 9 sec). The format is functional.
Series [5] relates to Mus musculus. As to the kind of experiment: Antidepressant activity in C57BL/6J mouse assessed as immobility time at […], ip measured over 6 mins by tail suspension test (reference value: 160.7 +/- 12 to 170.6 +/- 9 sec). The format is functional.
The subject of series [6] is Mus musculus. As to the kind of experiment: Antidepressant activity in C57BL/6J mouse assessed as number of events at […], ip measured over 6 mins by tail suspension test (reference value: 1325.1 +/- 77.8 to 1773.4 +/- 109.9). The format is functional.
Series [7] deals with 5-hydroxytryptamine receptor 6 (Homo sapiens, UniProt P50406). As to the kind of experiment: Displacement of [3H]-LSD from human 5-HT6 receptor expressed in HEK293 cells after 1 hr. It is filed as cell-based. The method, boiled down: (§1)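 Membranes from stably transfected HEK293 cells were homogenized in assay buffer and spun twice at 35,000 g with a 15-min 37 °C step between. Binding ran 1 h at 37 °C and was stopped by rapid filtration, then filter radioactivity was counted. 5-HT6 buffer: 50 mM Tris-HCl, 0.5 mM EDTA, 4 mM MgCl2, with methiothepine for nonspecific binding. D2L buffer: Tris-HCl, EDTA, MgCl2, 120 mM NaCl, KCl, CaCl2, ascorbate, with (+)butaclamol for nonspecific binding. Triplicate, 7–8 concentrations (10^-11–10^-4 M).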
Sequence of 5-hydroxytryptamine receptor 6 (P50406 whole entry): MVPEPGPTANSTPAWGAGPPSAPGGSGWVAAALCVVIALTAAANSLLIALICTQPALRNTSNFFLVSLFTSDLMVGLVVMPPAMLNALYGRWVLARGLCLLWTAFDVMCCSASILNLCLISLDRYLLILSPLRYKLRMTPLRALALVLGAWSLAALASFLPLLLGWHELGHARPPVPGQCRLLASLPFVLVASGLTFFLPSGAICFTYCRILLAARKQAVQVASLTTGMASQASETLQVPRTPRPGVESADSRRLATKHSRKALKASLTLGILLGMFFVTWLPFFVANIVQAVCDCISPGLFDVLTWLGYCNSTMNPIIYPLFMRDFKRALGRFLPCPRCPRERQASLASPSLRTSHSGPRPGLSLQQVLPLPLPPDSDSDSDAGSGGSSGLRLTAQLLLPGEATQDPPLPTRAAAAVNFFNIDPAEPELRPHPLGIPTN

Series [8] deals with Mus musculus. Kind of series: Toxicity in ip dosed albino Swiss mouse assessed as effect on spontaneous locomotory activity at MED measured over 2 to 6 mins. The format is organism-based. To be noted: in vivo. The method, boiled down:
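Male Albino Swiss mice (22–28 g) received drug i.p. 60 min before testing, in 1% aqueous Tween 80 or distilled water. Each mouse was habituated alone in a plastic cage for 30 min, then ambulation was counted from 2 to 6 min. Groups of 6–10 animals, each used once.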

Series [9] has as its system Mus musculus. Kind of series: Toxicity in ip dosed Albino Swiss mouse assessed as effect on spontaneous locomotory activity at MED measured over 2 to 6 mins. The settings on record: in vivo.
For series [10], the system named is Mus musculus. Kind of series: Antidepressant activity in C57BL/6J mouse assessed as number of events at 0.625 mg/kg, ip measured over 6 mins by tail suspension test (reference value: 1325.1 +/- 77.8 to 1773.4 +/- 109.9). The format is functional.
Series [11] relates to Mus musculus. As to the kind of experiment: Toxicity in ip dosed C57BL/6J mouse assessed as effect on spontaneous locomotory activity at MED measured over 1 min 15 secs. The format is organism-based. The settings on record: in vivo.
Series [12] relates to Mus musculus. Kind of series: Antidepressant activity in C57BL/6J mouse assessed as average force at 5 mg/kg, ip measured over 6 mins by tail suspension test (reference value: 0.281 +/- 0.018 to 0.359 +/- 0.027 N). It is filed as functional.
A further series addresses D(2) dopamine receptor (Homo sapiens, UniProt P14416). As to the kind of experiment: Displacement of [3H]-Raclopride from human D2L receptor expressed in HEK293 cells after 1 hr. It is filed as cell-based. The method, boiled down:
as §1

The target of series [13] is T1, 5-hydroxytryptamine receptor 7 (Homo sapiens, UniProt P34969). Kind of series: Displacement of [3H]-5-CT from human 5-HT7B receptor expressed in HEK293 cells after 1 hr. The format is cell-based. The method, boiled down: (§2)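 Competition binding on membranes from HEK293 cells stably expressing human 5-HT7b or 5-HT1A. Incubation 1 h, at 37 °C for 5-HT7b and at room temperature for 5-HT1A. Non-specific binding defined with 10 µM 5-HT.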
T1 sequence (P34969 whole entry): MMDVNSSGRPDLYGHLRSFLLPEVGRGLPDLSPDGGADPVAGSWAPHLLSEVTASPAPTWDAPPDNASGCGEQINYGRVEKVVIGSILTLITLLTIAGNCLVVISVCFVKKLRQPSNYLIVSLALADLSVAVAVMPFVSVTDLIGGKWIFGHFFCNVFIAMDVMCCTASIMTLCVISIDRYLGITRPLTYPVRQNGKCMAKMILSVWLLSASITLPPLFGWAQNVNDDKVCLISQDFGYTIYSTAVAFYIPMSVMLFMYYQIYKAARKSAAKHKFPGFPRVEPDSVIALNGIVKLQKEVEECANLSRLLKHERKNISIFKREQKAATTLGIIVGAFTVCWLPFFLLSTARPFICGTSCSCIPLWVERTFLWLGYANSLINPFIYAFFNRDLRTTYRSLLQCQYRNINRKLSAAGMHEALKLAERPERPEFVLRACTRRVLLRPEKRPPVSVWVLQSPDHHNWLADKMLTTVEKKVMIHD

For series [14], the system named is Mus musculus. As to the kind of experiment: Antidepressant activity in C57BL/6J mouse assessed as average force at […], ip measured over 6 mins by tail suspension test (reference value: 0.281 +/- 0.018 to 0.359 +/- 0.027 N). The format is functional.
Series [15] deals with T2, 5-hydroxytryptamine receptor 1A (Homo sapiens, UniProt P08908).
T2 sequence (P08908 whole entry): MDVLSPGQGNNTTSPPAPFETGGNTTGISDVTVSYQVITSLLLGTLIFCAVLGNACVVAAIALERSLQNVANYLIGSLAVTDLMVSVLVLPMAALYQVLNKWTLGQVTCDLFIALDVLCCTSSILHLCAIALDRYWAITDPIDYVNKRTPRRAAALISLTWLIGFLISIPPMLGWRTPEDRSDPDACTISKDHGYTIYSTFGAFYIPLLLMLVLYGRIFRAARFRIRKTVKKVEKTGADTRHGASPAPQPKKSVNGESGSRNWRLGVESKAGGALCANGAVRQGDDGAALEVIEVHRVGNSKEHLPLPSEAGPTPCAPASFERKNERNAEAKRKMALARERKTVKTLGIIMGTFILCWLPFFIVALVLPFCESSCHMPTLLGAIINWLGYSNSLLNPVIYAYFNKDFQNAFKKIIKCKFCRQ
Kind of series: Displacement of [3H]-8-OH-DPAT from human 5-HT1A receptor expressed in HEK293 cells after 1 hr. The format is cell-based. The method, boiled down: as §2

For series [16], the system named is Mus musculus. Kind of series: Antidepressant activity in C57BL/6J mouse assessed as average force at 0.625 mg/kg, ip measured over 6 mins by tail suspension test (reference value: 0.281 +/- 0.018 to 0.359 +/- 0.027 N). The format is functional.
The target of series [17] is T1, 5-hydroxytryptamine receptor 7. As to the kind of experiment: Antagonist activity at human 5-HT7B receptor expressed in CHO cells assessed as inhibition of 5-CT induced cAMP production at 10^-7 M after 30 mins by TR-FRET assay. It is filed as functional, cell-based. In general terms: Cyclic AMP is a second messenger, typically raised through Gs and lowered through Gi signalling.

Series [18] has the same target. As to the kind of experiment: Antagonist activity at human 5-HT7B receptor expressed in […] cells assessed as inhibition of 5-CT induced cAMP production at 10^-6 M after 30 mins by TR-FRET assay. The format is functional, cell-based.
The target is the same in series [19]. As to the kind of experiment: Antagonist activity at human 5-HT7B receptor expressed in HEK293 cells assessed as inhibition of 5-CT-induced cAMP production after 30 mins by TR-FRET assay. The format is functional, cell-based. The method, boiled down:
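HEK293 cells stably expressing human 5-HT7b, grown in DMEM with 10% dialyzed FBS and G418, then resuspended in HBSS with 5 mM HEPES, 0.5 mM IBMX and 0.1% BSA. 450 cells per well were incubated 30 min at room temperature with compound and 6.2 nM 5-CT. After lysis, cAMP was read by LANCE TR-FRET after 1 h. Triplicate, 8 concentrations (10^-11–10^-4 M). Kb = IC50/(1+A/EC50).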

In a further series the test system is Rattus norvegicus. As to the kind of experiment: Antidepressant activity in ip dosed Wistar rat assessed as reduction in immobility time of rat by forced swim test. The format is functional. The settings on record: read-out: MED. The method, boiled down: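 Male Wistar rats (220-250 g), ip injection 30 min before test. Day 1: 15-min pre-swim in a cylinder with 15 cm of water at 25 °C, then drying under a lamp. Next day: total immobility recorded over the whole 5-min test, with fresh water for each rat.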

1 molecule from ChEMBL document CHEMBL3758131, “Towards new 5-HT7 antagonists among arylsulfonamide derivatives of (aryloxy)ethyl-alkyl amines: Multiobjective based design, synthesis, and antidepressant and anxiolytic properties” (Eur J Med Chem, 2016) can be followed below.

Sequence of 5-hydroxytryptamine receptor 2A (P28223 whole entry): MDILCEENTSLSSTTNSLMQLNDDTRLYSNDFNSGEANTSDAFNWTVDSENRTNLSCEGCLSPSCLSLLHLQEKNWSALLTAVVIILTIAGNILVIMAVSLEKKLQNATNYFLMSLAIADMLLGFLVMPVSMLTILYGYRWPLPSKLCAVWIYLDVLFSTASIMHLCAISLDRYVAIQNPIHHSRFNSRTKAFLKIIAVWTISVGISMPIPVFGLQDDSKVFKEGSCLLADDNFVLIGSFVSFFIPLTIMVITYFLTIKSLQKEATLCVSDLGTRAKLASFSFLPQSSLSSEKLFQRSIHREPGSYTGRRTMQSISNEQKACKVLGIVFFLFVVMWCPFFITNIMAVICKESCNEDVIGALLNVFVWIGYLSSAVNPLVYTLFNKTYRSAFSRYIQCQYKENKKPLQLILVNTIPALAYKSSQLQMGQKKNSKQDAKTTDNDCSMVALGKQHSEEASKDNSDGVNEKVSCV
Sequence of D(2) dopamine receptor (P14416 whole entry): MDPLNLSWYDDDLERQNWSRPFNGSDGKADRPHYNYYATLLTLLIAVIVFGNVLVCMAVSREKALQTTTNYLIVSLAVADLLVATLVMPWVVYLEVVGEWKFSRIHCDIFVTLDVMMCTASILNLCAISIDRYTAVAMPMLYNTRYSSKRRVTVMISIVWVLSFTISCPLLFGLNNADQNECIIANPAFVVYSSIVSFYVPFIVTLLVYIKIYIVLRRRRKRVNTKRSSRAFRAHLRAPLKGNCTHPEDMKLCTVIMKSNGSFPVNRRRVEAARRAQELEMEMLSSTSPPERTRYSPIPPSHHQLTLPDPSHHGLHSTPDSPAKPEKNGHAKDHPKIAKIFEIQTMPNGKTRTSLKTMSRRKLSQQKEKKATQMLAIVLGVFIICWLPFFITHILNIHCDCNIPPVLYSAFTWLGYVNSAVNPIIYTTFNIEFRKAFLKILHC

In general, Ki refers to a measure of affinity in units of concentration, obtained from inhibition or displacement. High values mean lower affinity, low ones higher affinity. What is called inhibition is the change of the read-out against control, counted positive when it falls. By Kb is commonly meant the affinity of an antagonist, worked out from how it opposes an agonist. As for `O=S(=O)(NC1CCN(CCOc2ccccc2C2CCCC2)CC1)c1cccc(F)c1`, the Ki was 303 nM in series [1]; 1525 nM in series [2]; 281 nM in [7]; 322 nM at D(2) dopamine receptor; 19 nM in series [13]; 545 nM in series [15]. Further, the minimal effective dose came out at 2.5 mg/kg in the series with Mus musculus [3] and 1.25 mg/kg in the series with Rattus norvegicus. Moreover, the Time came to 142.8 s with Mus musculus [4] and 103.5 s in the series with Mus musculus [5]. Also, the Activity in the series on Mus musculus [6] is reported as 1400.7; with Mus musculus [8], “Non-toxic”; in the series on Mus musculus [9], “Non-toxic”; in the series with Mus musculus [10], 1446.8; with Mus musculus [11] it was “Non-toxic”; in the series on Mus musculus [12], 0.426 N. The Activity came to 0.641 N in the series on Mus musculus [14] and 0.18 N in the series with Mus musculus [16]. Further, the inhibition in [17] amounted to 61%; in [18], 90%. The Kb in series [19] worked out at 85 nM.
